Source: ChEMBL document CHEMBL3525963, “Tissue distribution and elimination of [14C]apixaban in rats” (Drug Metab Dispos, 2011)

Key:
Parameters in all cases: dose 5 mg/kg, dosed compound name [14C]-apixaban, route oral
Settings in all cases: in vivo
Harderian gland [1] = assay: Biodistribution in male Sprague-Dawley rat harderian gland at 5 mg/kg, po administered as single dose measured after 8 hrs; format: ADME, organism-based
Outline: (§1)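 [¹⁴C]Apixaban given by oral gavage at 5 mg/kg (100 μCi/kg) in 0.5% Tween 80 in Labrafil (1.0 mg/mL dosing solution) to rats fasted overnight through 4 h post-dose. One rat per time point; carcass frozen in hexane/dry ice. Quantitative whole-body autoradiography used 40 µm sagittal sections and a phosphor imaging plate calibrated with [¹⁴C]glucose standards (0.001–6.5 μCi/g). Read-out in µg eq apixaban/g; LLOQ 0.037 μg eq/g.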

Blood [2] = assay: Biodistribution in pregnant Sprague-Dawley rat blood at 5 mg/kg, po administered as single dose measured after 8 hrs; format: ADME, organism-based
Outline: (§2)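 Fasted pregnant SD rats (n=6, 270-319 g) each received one oral gavage dose of [14C]apixaban, 5 mg/kg (100 μCi/kg), in 0.5% Tween 80/Labrafil. One rat was killed at each of 0.5, 1, 4, 8, 24 and 48 h. Carcasses were frozen in hexane/dry ice, cut into 40 µm sagittal sections, exposed to phosphor plates and quantified against [14C]glucose standards as µg eq/g. LLOQ was 0.037 µg eq/g.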

Brain = assay: Biodistribution in female Sprague-Dawley rat brain at 5 mg/kg, po administered as single dose measured after 4 hrs; format: ADME, organism-based
Outline: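 [14C]Apixaban (1.0 mg/mL, 20 μCi/mL in 0.5% Tween 80 in Labrafil) given as a single oral gavage of 5 mg/kg (100 μCi/kg) to fasted female SD rats, one rat per time point. Carcasses were frozen in hexane/dry ice and cut into 40 µm sagittal sections for QWBA against [14C]glucose standards. Brain radioactivity is reported as µg eq/g, with LLOQ 0.037 µg eq/g.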

Rattus norvegicus [3] = assay: Biodistribution in male Sprague-Dawley rat salivary gland at 5 mg/kg, po administered as single dose measured after 1 hr; format: ADME, organism-based
Rattus norvegicus [4] = assay: Biodistribution in female Sprague-Dawley rat brown fat at 5 mg/kg, po administered as single dose measured after 24 hrs; format: ADME, organism-based, Brown adipose tissue
Outline: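 Quantitative whole-body autoradiography was run after a single 5 mg/kg (100 μCi/kg) oral gavage to fasted female or pregnant SD rats, one rat per time point. Carcasses were frozen in hexane/dry ice, and 40 µm sagittal sections were dried at −20°C for at least 48 h. Sections were exposed to a phosphor plate alongside [14C]glucose standards (0.001–6.5 µCi/g). Results are µg eq/g, with LLOQ 0.037 µg eq/g.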

Liver = assay: Biodistribution in female Sprague-Dawley rat liver at 5 mg/kg, po administered as single dose measured after 8 hrs; format: ADME, organism-based; outline: as §1
Rattus norvegicus [5] = assay: Biodistribution in pregnant Sprague-Dawley rat kidney cortex at 5 mg/kg, po administered as single dose measured after 4 hrs; format: ADME, organism-based
Rattus norvegicus [6] = assay: Biodistribution in male Sprague-Dawley rat pituitary gland at 5 mg/kg, po administered as single dose measured after 0.5 hrs; format: ADME, organism-based
Adrenal gland = assay: Biodistribution in pregnant Sprague-Dawley rat adrenal gland at 5 mg/kg, po administered as single dose measured after 8 hrs; format: ADME, organism-based
Thymus [7] = assay: Biodistribution in pregnant Sprague-Dawley rat thymus at 5 mg/kg, po administered as single dose measured after 48 hrs; format: ADME, organism-based
Outline: (§3)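 Pregnant SD rats (270-319 g) were fasted overnight and given one oral gavage of 5 mg/kg (100 μCi/kg) in 0.5% Tween 80 in Labrafil. One rat was euthanized per time point (0.5, 1, 4, 8, 24, 48 h) and the carcass frozen. 40 µm sagittal sections were phosphor-imaged against [14C]glucose standards and results reported as µg eq/g; LLOQ 0.037 µg eq/g.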

Harderian gland [8] = assay: Biodistribution in pregnant Sprague-Dawley rat harderian gland at 5 mg/kg, po administered as single dose measured after 0.5 hrs; format: ADME, organism-based
Rattus norvegicus [9] = assay: Biodistribution in fetal liver of pregnant Sprague-Dawley rat at 5 mg/kg, po administered as single dose measured after 8 hrs; format: ADME, organism-based
Outline: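 Pregnant SD rats received a single oral gavage of [14C]apixaban at 5 mg/kg (100 μCi/kg; 1.0 mg/mL, 20 μCi/mL in 0.5% Tween 80/Labrafil) after fasting, one dam per time point. Frozen carcasses were cut into 40 µm sagittal sections and read by phosphor-imaging QWBA against [14C]glucose standards. Fetal tissue radioactivity is reported as µg eq/g, with LLOQ 0.037 µg eq/g.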

Harderian gland [10] = assay: Biodistribution in female Sprague-Dawley rat harderian gland at 5 mg/kg, po administered as single dose measured after 4 hrs; format: ADME, organism-based; outline: as §1
Thymus [11] = assay: Biodistribution in male Sprague-Dawley rat thymus at 5 mg/kg, po administered as single dose measured after 4 hrs; format: ADME, organism-based
Rattus norvegicus [12] = assay: Biodistribution in female Sprague-Dawley rat brown fat at 5 mg/kg, po administered as single dose measured after 1 hr; format: ADME, organism-based, Brown adipose tissue
Outline: (§4)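 [14C]apixaban (20 μCi/mL in dosing solution) in 0.5% Tween 80 in Labrafil given by oral gavage to fasted female rats, 206-213 g, at 100 μCi/kg. One rat per time point was euthanized and snap-frozen. Sagittal 40 µm whole-body sections were read by QWBA phosphor imaging against [14C]glucose standards. Results are in µg eq apixaban/g, with LLOQ 0.037 μg eq/g.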

Rattus norvegicus [13] = assay: Biodistribution in pregnant Sprague-Dawley rat salivary gland at 5 mg/kg, po administered as single dose measured after 1 hr; format: ADME, organism-based
Rattus norvegicus [14] = assay: Biodistribution in pregnant Sprague-Dawley rat placenta at 5 mg/kg, po administered as single dose measured after 8 hrs; format: ADME, organism-based
Rattus norvegicus [15] = assay: Biodistribution in pregnant Sprague-Dawley rat brown fat at 5 mg/kg, po administered as single dose measured after 1 hr; format: ADME, organism-based, Brown adipose tissue
Rattus norvegicus [16] = assay: Biodistribution in female Sprague-Dawley rat brown fat at 5 mg/kg, po administered as single dose measured after 4 hrs; format: ADME, organism-based, Brown adipose tissue; outline: as §4
Muscle tissue = assay: Biodistribution in pregnant Sprague-Dawley rat muscle at 5 mg/kg, po administered as single dose measured after 24 hrs; format: ADME, organism-based; outline: as §3
Rattus norvegicus [17] = assay: Biodistribution in male Sprague-Dawley rat pituitary gland at 5 mg/kg, po administered as single dose measured after 1 hr; format: ADME, organism-based
Heart = assay: Biodistribution in pregnant Sprague-Dawley rat heart at 5 mg/kg, po administered as single dose measured after 4 hrs; format: ADME, organism-based
Pancreas = assay: Biodistribution in male Sprague-Dawley rat pancreas at 5 mg/kg, po administered as single dose measured after 1 hr; format: ADME, organism-based
Outline: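 [14C]apixaban (1.0 mg/mL, 20 μCi/mL) in 0.5% Tween 80 in Labrafil, given by oral gavage at 100 μCi/kg to male rats (225-252 g) fasted overnight through 4 h post-dose. One rat per time point. Carcasses frozen in hexane/dry ice and cut into 40 µm sagittal sections. QWBA read on phosphor plates against [14C]glucose standards, reported as µg eq/g. LLOQ 0.037 µg eq/g.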

Harderian gland [18] = assay: Biodistribution in pregnant Sprague-Dawley rat harderian gland at 5 mg/kg, po administered as single dose measured after 48 hrs; format: ADME, organism-based; outline: as §2
Blood [19] = assay: Biodistribution in pregnant Sprague-Dawley rat blood at 5 mg/kg, po administered as single dose measured after 24 hrs; format: ADME, organism-based; outline: as §2
Rattus norvegicus [20] = assay: Biodistribution in female Sprague-Dawley rat kidney cortex at 5 mg/kg, po administered as single dose measured after 8 hrs; format: ADME, organism-based; outline: as §4

- Radiolabel recovery (Harderian gland [1]): 0.12 ugequiv/g
- Radiolabel recovery (Blood [2]): 0.09 ugequiv/g
- Radiolabel recovery (Brain): < 0.037 ugequiv/g
- Radiolabel recovery (Rattus norvegicus [3]): 0.72 ugequiv/g
- Radiolabel recovery (Rattus norvegicus [4]): Not detected assumed BLQ
- Radiolabel recovery (Liver): 1.12 ugequiv/g
- Radiolabel recovery (Rattus norvegicus [5]): 1.93 ugequiv/g
- Radiolabel recovery (Rattus norvegicus [6]): 0.26 ugequiv/g
- Radiolabel recovery (Adrenal gland): 0.18 ugequiv/g
- Radiolabel recovery (Thymus [7]): Not detected assumed BLQ
- Radiolabel recovery (Harderian gland [8]): 1 ugequiv/g
- Radiolabel recovery (Rattus norvegicus [9]): 0.06 ugequiv/g
- Radiolabel recovery (Harderian gland [10]): 1.12 ugequiv/g
- Radiolabel recovery (Thymus [11]): 0.23 ugequiv/g
- Radiolabel recovery (Rattus norvegicus [12]): 0.77 ugequiv/g
- Radiolabel recovery (Rattus norvegicus [13]): 0.95 ugequiv/g
- Radiolabel recovery (Rattus norvegicus [14]): 0.1 ugequiv/g
- Radiolabel recovery (Rattus norvegicus [15]): 0.95 ugequiv/g
- Radiolabel recovery (Rattus norvegicus [16]): 0.61 ugequiv/g
- Radiolabel recovery (Muscle tissue): Not detected assumed BLQ
- Radiolabel recovery (Rattus norvegicus [17]): 0.59 ugequiv/g
- Radiolabel recovery (Heart): 0.83 ugequiv/g
- Radiolabel recovery (Pancreas): 0.62 ugequiv/g
- Radiolabel recovery (Harderian gland [18]): Not detected assumed BLQ
- Radiolabel recovery (Blood [19]): Not detected assumed BLQ
- Radiolabel recovery (Rattus norvegicus [20]): 0.42 ugequiv/g
SMILES: COc1ccc(-n2nc(C(N)=O)c3c2C(=O)N(c2ccc(N4CCCC[14C]4=O)cc2)CC3)cc1
